Numbering of substitutions follows the chain as printed. pIC50: −log10 of the molar value.
Assays:
HEK 293 = experiment: Cell proliferation assay; assay type: cell-based; details: Homo sapiens, HEK293, read-out: IC50, Human cell lines, HEK 293
Outline: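 Cells in DMEM/10% FBS, 37°C, 5% CO2. Seeded from 1 × 10^5 cells/mL and allowed to adhere overnight. Test compound added at 2.5–100 μg/mL (0.5% DMSO final), five wells per concentration. Incubated 0, 24, 48 or 72 h, then 4 h with MTS/PMS (20:1), and A492 read. DMSO and medium-only controls. IC50 by nonlinear regression against log concentration.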

SpLeuRS T252R = target: T1, SpLeuRS T252R (Streptococcus pneumoniae serotype 4, UniProt Q97SS0, T252R); experiment: Aminoacylation by SpLeuRS T252R mutant; assay type: biochemical; details: 50 μM ZCL039
T1 sequence (Q97SS0 1-833 T252R): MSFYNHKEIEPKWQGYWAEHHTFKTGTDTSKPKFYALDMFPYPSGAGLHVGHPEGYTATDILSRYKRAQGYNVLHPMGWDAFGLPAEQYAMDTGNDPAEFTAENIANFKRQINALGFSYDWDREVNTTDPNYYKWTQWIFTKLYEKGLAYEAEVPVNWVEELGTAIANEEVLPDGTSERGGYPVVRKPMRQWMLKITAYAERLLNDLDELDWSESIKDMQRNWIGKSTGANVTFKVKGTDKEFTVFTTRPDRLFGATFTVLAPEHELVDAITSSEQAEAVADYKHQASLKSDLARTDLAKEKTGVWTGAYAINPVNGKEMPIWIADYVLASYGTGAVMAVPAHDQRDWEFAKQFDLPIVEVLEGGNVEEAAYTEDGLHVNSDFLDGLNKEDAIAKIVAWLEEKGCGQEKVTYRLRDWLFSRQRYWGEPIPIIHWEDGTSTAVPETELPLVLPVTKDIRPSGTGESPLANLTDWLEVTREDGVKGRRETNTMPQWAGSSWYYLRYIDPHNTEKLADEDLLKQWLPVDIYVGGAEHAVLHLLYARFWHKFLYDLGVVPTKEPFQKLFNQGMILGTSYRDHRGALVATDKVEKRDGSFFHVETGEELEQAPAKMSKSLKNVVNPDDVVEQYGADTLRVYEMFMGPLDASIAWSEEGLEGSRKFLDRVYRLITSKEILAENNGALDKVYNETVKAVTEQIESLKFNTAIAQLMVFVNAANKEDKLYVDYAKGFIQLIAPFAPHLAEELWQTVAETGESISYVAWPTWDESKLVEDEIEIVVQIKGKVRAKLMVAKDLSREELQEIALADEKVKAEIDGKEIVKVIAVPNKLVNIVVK
Outline: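 Aminoacylation at 37°C, started with 4 mM ATP. Point mutants were made by site-directed mutagenesis. The MmLinker chimera has CP1 Lys226–Thr411 replaced by a nonapeptide. Means of three independent experiments.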

[1] = system: E. coli strains containing pET30a-eclrs; experiment: MIC upon overexpression of EcLeuRS; assay type: cell-based, Escherichia coli; details: induced by IPTG
Outline: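 E. coli transformants carrying pET30a-eclrs, with the empty pET30a vector strain as control. Both were induced with 10 μM IPTG and tested by broth microdilution in Mueller Hinton broth (37°C, 24 h). MICs were read as the lowest concentration without visible growth and compared between the two strains.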

SpLeuRS C399S = target: T2, SpLeuRS C399S (Streptococcus pneumoniae serotype 4, UniProt Q97SS0, W399S); experiment: Aminoacylation and deacylation by SpLeuRS C399S mutant; assay type: biochemical; details: 50 μM ZCL039
T2 sequence (Q97SS0 1-833 W399S): T1 sequence (Q97SS0 1-833 T252R) with R252T, W399S

OB1OCc2ccc(C(O)c3ccccc3)cc21 (stereo not shown) [ZCL039, [6-(1-phenyl-1-hydroxylmethyl)]-1,3-dihydro-1-hydroxy-2,1-benzoxaborole]
pIC50 (HEK 293): < 3.70 | Effect on synthetic activity of T252R mutant (SpLeuRS T252R): did not affect | Increase in the MIC, pET30a-eclrs vs pET30a [1]: over 4 fold | Sensitivity of C399S mutant to ZCL039 (SpLeuRS C399S): comparable to the wild-type SpLeuRS
